For 18 compounds, inhibition and residual activity results are on record in ChEMBL document CHEMBL2146466, “Evaluation of dimerization-inhibitory activities of cyclic peptides containing a β-hairpin loop sequence of the EGF receptor” (2012).

Active and inactive are the calls of the source. The rule behind the calls is not given here. Where a SMILES comes first, the peptide text is derived from it.

Assay [1] addresses Epidermal growth factor receptor (Homo sapiens) (UniProt P00533). The assay is described as follows: Inhibition of human recombinant EGF receptor dimerization expressed in A431 cells at 10 uM after 10 mins by immunoblotting analysis relative to control. The assay is classed as cell-based. The note with it: A-431. In outline: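 Confluent A431 cells were solubilized in 20 mM HEPES pH 7.4 with 1% Triton X-100, 10% glycerol, 1 mM EGTA and 1 mM PMSF, and the extract was spun at 250,000×g. Supernatant at 2 µg/µL protein was pre-treated 60 min with 10 µM peptide, then given 0.21 µM human EGF for 10 min. Cross-linking was with 1 mM BS³ for 10 min, quenched with glycine. Dimer and monomer were resolved by SDS-PAGE and anti-EGFR immunoblot, with ECL quantification. Dimer without peptide was set to 1.0; mean ± SD of at least three experiments in duplicate.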
A general note: Immunoblotting shows a protein as a band on a membrane.

Assay [2] shares this target. As to the kind of experiment: Human recombinant EGF receptor dimer amount expressed in A431 cells at 10 uM after 10 mins by immunoblotting analysis relative to control. Conditions: A-431.

Epidermal growth factor receptor (Homo sapiens), sequence (P00533 whole entry): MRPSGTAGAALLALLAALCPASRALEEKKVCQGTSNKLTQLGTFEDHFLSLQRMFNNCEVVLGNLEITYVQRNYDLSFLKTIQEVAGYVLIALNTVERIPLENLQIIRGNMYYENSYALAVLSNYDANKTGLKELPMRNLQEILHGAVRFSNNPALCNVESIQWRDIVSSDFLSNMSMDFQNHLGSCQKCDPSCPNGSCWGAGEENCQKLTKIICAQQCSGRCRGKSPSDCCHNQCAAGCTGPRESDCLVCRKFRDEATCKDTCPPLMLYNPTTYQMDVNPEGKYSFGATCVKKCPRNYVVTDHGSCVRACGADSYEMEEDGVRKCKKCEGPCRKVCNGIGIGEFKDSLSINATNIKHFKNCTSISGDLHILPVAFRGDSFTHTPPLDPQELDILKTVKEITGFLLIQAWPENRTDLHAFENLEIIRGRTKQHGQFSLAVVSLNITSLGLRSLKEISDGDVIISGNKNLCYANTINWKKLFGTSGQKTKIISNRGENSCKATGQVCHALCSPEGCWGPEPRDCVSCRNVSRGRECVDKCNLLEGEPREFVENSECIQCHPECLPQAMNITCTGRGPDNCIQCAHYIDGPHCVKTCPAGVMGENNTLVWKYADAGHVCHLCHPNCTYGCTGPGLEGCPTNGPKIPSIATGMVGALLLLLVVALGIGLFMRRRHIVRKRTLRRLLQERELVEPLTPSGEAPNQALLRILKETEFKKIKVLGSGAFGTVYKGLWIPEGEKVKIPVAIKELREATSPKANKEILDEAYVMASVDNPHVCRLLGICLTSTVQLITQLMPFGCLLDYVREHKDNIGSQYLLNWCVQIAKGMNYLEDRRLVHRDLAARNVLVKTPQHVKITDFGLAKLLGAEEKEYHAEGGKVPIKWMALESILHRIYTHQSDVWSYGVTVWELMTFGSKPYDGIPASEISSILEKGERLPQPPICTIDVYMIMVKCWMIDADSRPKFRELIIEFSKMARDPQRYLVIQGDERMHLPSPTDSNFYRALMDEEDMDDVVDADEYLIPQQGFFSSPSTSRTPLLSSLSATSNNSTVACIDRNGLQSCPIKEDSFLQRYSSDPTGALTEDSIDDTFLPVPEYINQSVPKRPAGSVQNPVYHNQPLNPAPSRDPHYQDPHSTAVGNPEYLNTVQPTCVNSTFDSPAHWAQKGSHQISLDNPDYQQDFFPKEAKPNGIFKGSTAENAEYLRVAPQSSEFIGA

In the case of `CSCC[C@@H]1NC(=O)[C@H](CCC(N)=O)NC(=O)[C@H](Cc2ccc(O)cc2)NC(=O)[C@H]([C@@H](C)O)NC(=O)[C@H]([C@@H](C)O)NC(=O)[C@@H]2CCCN2C(=O)[C@H](CC(N)=O)NC(=O)[C@H](C)NC(=O)[C@@H](N)CSSC[C@@H](C(=O)O)NC1=O` (HELM PEPTIDE1{C.A.N.P.T.T.Y.Q.M.C}$PEPTIDE1,PEPTIDE1,1:R3-10:R3$$$V2.0), the inhibition entry in assay [1] is “inactive”.

Regarding `CSCC[C@@H]1NC(=O)[C@H](CCC(N)=O)NC(=O)[C@H](Cc2ccc(O)cc2)NC(=O)[C@H]([C@@H](C)O)NC(=O)[C@H]([C@@H](C)O)NC(=O)[C@@H]2CCCN2C(=O)[C@H](CC(N)=O)NC(=O)[C@H](Cc2ccc(O)cc2)NC(=O)[C@H](CC(C)C)NC(=O)[C@H](CCSC)NC(=O)[C@H](CC(C)C)NC(=O)[C@@H](N)CSSC[C@@H](C(=O)O)NC(=O)[C@H](CCC(=O)O)NC(=O)[C@@H]2CCCN2C(=O)[C@H](C(C)C)NC(=O)[C@H](CC(=O)O)NC1=O` (HELM PEPTIDE1{C.L.M.L.Y.N.P.T.T.Y.Q.M.D.V.P.E.C}$PEPTIDE1,PEPTIDE1,1:R3-17:R3$$$V2.0), the inhibition entry in assay [1] is “Active”.

As for `CSCC[C@@H]1NC(=O)[C@H](CCC(N)=O)NC(=O)[C@H](Cc2ccc(O)cc2)NC(=O)[C@H]([C@@H](C)O)NC(=O)[C@H]([C@@H](C)O)NC(=O)[C@@H]2CCCN2C(=O)[C@H](CC(N)=O)NC(=O)[C@H](Cc2ccc(O)cc2)NC(=O)[C@H](CC(C)C)NC(=O)[C@@H](N)CSSC[C@@H](C(=O)O)NC1=O` (HELM PEPTIDE1{C.L.Y.N.P.T.T.Y.Q.M.C}$PEPTIDE1,PEPTIDE1,1:R3-11:R3$$$V2.0), the residual activity in assay [2] turned out to be 80%.

For the compound `CSCC[C@@H]1NC(=O)[C@H](CCC(N)=O)NC(=O)[C@H](Cc2ccc(O)cc2)NC(=O)[C@H]([C@@H](C)O)NC(=O)[C@H]([C@@H](C)O)NC(=O)[C@@H]2CCCN2C(=O)[C@H](CC(N)=O)NC(=O)[C@H](Cc2ccc(O)cc2)NC(=O)[C@H](CC(C)C)NC(=O)[C@@H](N)CSSC[C@@H](C(=O)O)NC(=O)[C@H](CC(=O)O)NC1=O` (HELM PEPTIDE1{C.L.Y.N.P.T.T.Y.Q.M.D.C}$PEPTIDE1,PEPTIDE1,1:R3-12:R3$$$V2.0), the residual activity in assay [2] amounted to 80%.

Consider `CSCC[C@@H]1NC(=O)[C@H](CCC(N)=O)NC(=O)[C@H](Cc2ccc(O)cc2)NC(=O)[C@H]([C@@H](C)O)NC(=O)[C@H]([C@@H](C)O)NC(=O)[C@@H]2CCCN2C(=O)[C@H](CC(N)=O)NC(=O)[C@H](Cc2ccc(O)cc2)NC(=O)[C@H](CC(C)C)NC(=O)[C@H](CCSC)NC(=O)[C@@H](N)CSSC[C@@H](C(=O)O)NC(=O)[C@H](C(C)C)NC(=O)[C@H](CC(=O)O)NC1=O` (HELM PEPTIDE1{C.M.L.Y.N.P.T.T.Y.Q.M.D.V.C}$PEPTIDE1,PEPTIDE1,1:R3-14:R3$$$V2.0), for which the inhibition result in assay [1] was “Active”.

For the compound `CSCC[C@@H]1NC(=O)[C@H](CCC(N)=O)NC(=O)[C@H](Cc2ccc(O)cc2)NC(=O)[C@H]([C@@H](C)O)NC(=O)[C@H]([C@@H](C)O)NC(=O)[C@@H]2CCCN2C(=O)[C@H](CC(N)=O)NC(=O)[C@H](Cc2ccc(O)cc2)NC(=O)[C@H](CC(C)C)NC(=O)[C@H](CCSC)NC(=O)[C@H](CC(C)C)NC(=O)[C@@H]2CCCN2C(=O)[C@@H]2CCCN2C(=O)[C@@H](N)CSSC[C@@H](C(=O)O)NC(=O)CNC(=O)[C@H](CCC(=O)O)NC(=O)[C@@H]2CCCN2C(=O)[C@H](C(C)C)NC(=O)[C@H](CC(=O)O)NC1=O` (HELM PEPTIDE1{C.P.P.L.M.L.Y.N.P.T.T.Y.Q.M.D.V.P.E.G.C}$PEPTIDE1,PEPTIDE1,1:R3-20:R3$$$V2.0), in assay [1], the inhibition result was “Active”.

Regarding `C[C@@H]1NC(=O)[C@H](CCC(N)=O)NC(=O)[C@H](Cc2ccc(O)cc2)NC(=O)[C@H]([C@@H](C)O)NC(=O)[C@H]([C@@H](C)O)NC(=O)[C@@H]2CCCN2C(=O)[C@H](CC(N)=O)NC(=O)[C@H](Cc2ccc(O)cc2)NC(=O)[C@@H](N)CSSC[C@@H](C(=O)O)NC1=O` (HELM PEPTIDE1{C.Y.N.P.T.T.Y.Q.A.C}$PEPTIDE1,PEPTIDE1,1:R3-10:R3$$$V2.0), the residual activity in assay [2] is 73%.

`C[C@@H](O)[C@@H]1NC(=O)[C@H]([C@@H](C)O)NC(=O)[C@@H]2CCCN2C(=O)[C@H](CC(N)=O)NC(=O)[C@H](Cc2ccc(O)cc2)NC(=O)[C@@H](N)CSSC[C@@H](C(=O)N[C@@H](CC(=O)O)C(=O)O)NC(=O)[C@H](CCC(N)=O)NC(=O)[C@H](Cc2ccc(O)cc2)NC1=O` (HELM PEPTIDE1{C.Y.N.P.T.T.Y.Q.C.D}$PEPTIDE1,PEPTIDE1,1:R3-9:R3$$$V2.0): in assay [1], the inhibition entry was “inactive”.

Consider `CC(C)C[C@@H]1NC(=O)[C@H](CCC(N)=O)NC(=O)[C@H](Cc2ccc(O)cc2)NC(=O)[C@H]([C@@H](C)O)NC(=O)[C@H]([C@@H](C)O)NC(=O)[C@@H]2CCCN2C(=O)[C@H](CC(N)=O)NC(=O)[C@H](Cc2ccc(O)cc2)NC(=O)[C@@H](N)CSSC[C@@H](C(=O)O)NC1=O` (HELM PEPTIDE1{C.Y.N.P.T.T.Y.Q.L.C}$PEPTIDE1,PEPTIDE1,1:R3-10:R3$$$V2.0), for which, in assay [2], the residual activity was 73%.

Take `CSCC[C@@H]1NC(=O)[C@H](CCC(N)=O)NC(=O)[C@H](Cc2ccc(O)cc2)NC(=O)[C@H]([C@@H](C)O)NC(=O)[C@H]([C@@H](C)O)NC(=O)[C@@H]2CCCN2C(=O)[C@H](CC(N)=O)NC(=O)[C@H](Cc2ccc(O)cc2)NC(=O)[C@@H](N)CSSC[C@@H](C(=O)N[C@H](C(=O)N[C@@H](CC(N)=O)C(=O)N2CCC[C@H]2C(=O)N[C@@H](CCC(=O)O)C(=O)O)C(C)C)NC1=O` (HELM PEPTIDE1{C.Y.N.P.T.T.Y.Q.M.C.V.N.P.E}$PEPTIDE1,PEPTIDE1,1:R3-10:R3$$$V2.0): the inhibition entry in assay [1] was “inactive”.

Take `CSCC[C@@H]1NC(=O)[C@H](CCC(N)=O)NC(=O)[C@H](Cc2ccc(O)cc2)NC(=O)[C@H]([C@@H](C)O)NC(=O)[C@H]([C@@H](C)O)NC(=O)[C@@H]2CCCN2C(=O)[C@H](CC(N)=O)NC(=O)[C@H](Cc2ccc(O)cc2)NC(=O)[C@@H](N)CSSC[C@@H](C(=O)N[C@H](C(=O)N[C@@H](CC(N)=O)C(=O)O)C(C)C)NC1=O` (HELM PEPTIDE1{C.Y.N.P.T.T.Y.Q.M.C.V.N}$PEPTIDE1,PEPTIDE1,1:R3-10:R3$$$V2.0): in assay [1], the inhibition result is “inactive”.

Consider `CSCC[C@@H]1NC(=O)[C@H](CCC(N)=O)NC(=O)[C@H](Cc2ccc(O)cc2)NC(=O)[C@H]([C@@H](C)O)NC(=O)[C@H]([C@@H](C)O)NC(=O)[C@@H]2CCCN2C(=O)[C@H](CC(N)=O)NC(=O)[C@H](Cc2ccc(O)cc2)NC(=O)[C@@H](N)CSSC[C@@H](C(=O)N[C@H](C(=O)O)C(C)C)NC1=O` (HELM PEPTIDE1{C.Y.N.P.T.T.Y.Q.M.C.V}$PEPTIDE1,PEPTIDE1,1:R3-10:R3$$$V2.0), for which, in assay [1], the inhibition result is “inactive”.

For the compound `CSCC[C@@H]1NC(=O)[C@H](CCC(N)=O)NC(=O)[C@H](Cc2ccc(O)cc2)NC(=O)[C@H]([C@@H](C)O)NC(=O)[C@H]([C@@H](C)O)NC(=O)[C@@H]2CCCN2C(=O)[C@H](CC(N)=O)NC(=O)[C@H](Cc2ccc(O)cc2)NC(=O)[C@@H](N)CSSC[C@@H](C(=O)O)NC(=O)[C@H](CC(=O)O)NC1=O` (HELM PEPTIDE1{C.Y.N.P.T.T.Y.Q.M.D.C}$PEPTIDE1,PEPTIDE1,1:R3-11:R3$$$V2.0), the residual activity in assay [2] worked out at 80%.

On to `C[C@@H](O)[C@@H]1NC(=O)[C@H]([C@@H](C)O)NC(=O)[C@@H]2CCCN2C(=O)[C@H](CC(N)=O)NC(=O)[C@H](Cc2ccc(O)cc2)NC(=O)[C@@H](N)CSSC[C@@H](C(=O)O)NC(=O)[C@H](CCC(N)=O)NC(=O)[C@H](CCC(N)=O)NC(=O)[C@H](Cc2ccc(O)cc2)NC1=O` (HELM PEPTIDE1{C.Y.N.P.T.T.Y.Q.Q.C}$PEPTIDE1,PEPTIDE1,1:R3-10:R3$$$V2.0), for which, in assay [2], the residual activity is 73%.

With `C[C@@H](O)[C@@H]1NC(=O)[C@H]([C@@H](C)O)NC(=O)[C@@H]2CCCN2C(=O)[C@H](CC(N)=O)NC(=O)[C@H](Cc2ccc(O)cc2)NC(=O)[C@@H](N)CSSC[C@@H](C(=O)O)NC(=O)[C@H](CC[S+](C)[O-])NC(=O)[C@H](CCC(N)=O)NC(=O)[C@H](Cc2ccc(O)cc2)NC1=O` (stereo partly drawn) (HELM PEPTIDE1{C.Y.N.P.T.T.Y.Q.[CS(=O)CC[C@H](N[*:1])C(=O)[*:2]].C}$PEPTIDE1,PEPTIDE1,1:R3-10:R3$$$V2.0), the residual activity in assay [2] came out at 73%.

`CCCC[C@@H]1NC(=O)[C@H](CCC(N)=O)NC(=O)[C@H](Cc2ccc(O)cc2)NC(=O)[C@H]([C@@H](C)O)NC(=O)[C@H]([C@@H](C)O)NC(=O)[C@@H]2CCCN2C(=O)[C@H](CC(N)=O)NC(=O)[C@H](Cc2ccc(O)cc2)NC(=O)[C@@H](N)CSSC[C@@H](C(=O)O)NC1=O` (HELM PEPTIDE1{C.Y.N.P.T.T.Y.Q.[Nle].C}$PEPTIDE1,PEPTIDE1,1:R3-10:R3$$$V2.0): the residual activity in assay [2] stood at 73%.

As for `CC(C)C[C@H](N)C(=O)N[C@H]1CSSC[C@@H](C(=O)N[C@@H](CC(=O)O)C(=O)O)NC(=O)[C@H](CCC(N)=O)NC(=O)[C@H](Cc2ccc(O)cc2)NC(=O)[C@H]([C@@H](C)O)NC(=O)[C@H]([C@@H](C)O)NC(=O)[C@@H]2CCCN2C(=O)[C@H](CC(N)=O)NC1=O` (HELM PEPTIDE1{L.C.N.P.T.T.Y.Q.C.D}$PEPTIDE1,PEPTIDE1,2:R3-9:R3$$$V2.0), the inhibition entry in assay [1] is “inactive”.

As for `CSCC[C@@H]1NC(=O)[C@H](CCC(N)=O)NC(=O)[C@H](Cc2ccc(O)cc2)NC(=O)[C@H]([C@@H](C)O)NC(=O)[C@H]([C@@H](C)O)NC(=O)[C@@H]2CCCN2C(=O)[C@H](CC(N)=O)NC(=O)[C@H](Cc2ccc(O)cc2)NC(=O)[C@@H](NC(=O)[C@@H](N)CCSC)CSSC[C@@H](C(=O)O)NC1=O` (HELM PEPTIDE1{M.C.Y.N.P.T.T.Y.Q.M.C}$PEPTIDE1,PEPTIDE1,2:R3-11:R3$$$V2.0), in assay [2], the residual activity is 64%.

As usually defined, the residual activity is the activity still measured, relative to the control.
